From ChEMBL document CHEMBL1143267, “Type II NADH dehydrogenase of the respiratory chain of Plasmodium falciparum and its inhibitors” (Bioorg Med Chem Lett, 2009)

Experiments:
[1] = Inhibition of Plasmodium falciparum NDH2
Procedure, shortened: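 Purified recombinant His-tagged enzyme, HEPES pH 8.0. Reaction with 200 µM NADH and 100 µM CoQ0. NAD+ product quantified by fluorescence after acetophenone/formic acid derivatisation at 100 °C (ex 372/em 444 nm). Compounds tested up to 10 µM. IC50 from three independent experiments.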

[2] = target: T1, Dihydroorotate dehydrogenase (Plasmodium falciparum, UniProt Q54A96); assay: Inhibition of Plasmodium falciparum DHOD
T1 sequence (Q54A96 whole entry): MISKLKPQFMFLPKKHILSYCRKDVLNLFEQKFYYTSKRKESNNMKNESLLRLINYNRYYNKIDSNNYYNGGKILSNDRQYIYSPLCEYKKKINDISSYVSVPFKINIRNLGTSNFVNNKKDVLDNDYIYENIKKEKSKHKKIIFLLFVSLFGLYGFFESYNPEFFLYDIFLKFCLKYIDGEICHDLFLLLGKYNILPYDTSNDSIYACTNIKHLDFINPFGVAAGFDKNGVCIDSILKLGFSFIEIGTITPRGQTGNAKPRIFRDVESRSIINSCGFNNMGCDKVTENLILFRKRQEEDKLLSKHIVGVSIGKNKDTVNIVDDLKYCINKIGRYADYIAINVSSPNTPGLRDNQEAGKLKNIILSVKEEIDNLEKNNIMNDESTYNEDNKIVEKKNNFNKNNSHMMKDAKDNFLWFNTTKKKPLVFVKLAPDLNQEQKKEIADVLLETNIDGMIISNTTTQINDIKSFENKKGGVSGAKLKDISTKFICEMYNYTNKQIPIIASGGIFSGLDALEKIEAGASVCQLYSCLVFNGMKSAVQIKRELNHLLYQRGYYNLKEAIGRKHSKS
Procedure, shortened: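 DCIP-coupled chromogenic assay with 500 µM L-dihydroorotate and 115 µM CoQ0 as electron acceptor. Compounds tested up to 10 µM. IC50 from three independent experiments.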

[3] = target: T2, Dihydroorotate dehydrogenase (fumarate) (Saccharomyces cerevisiae S288c, UniProt P28272); assay: Inhibition of Saccharomyces cerevisiae DHOD
T2 sequence (P28272 whole entry): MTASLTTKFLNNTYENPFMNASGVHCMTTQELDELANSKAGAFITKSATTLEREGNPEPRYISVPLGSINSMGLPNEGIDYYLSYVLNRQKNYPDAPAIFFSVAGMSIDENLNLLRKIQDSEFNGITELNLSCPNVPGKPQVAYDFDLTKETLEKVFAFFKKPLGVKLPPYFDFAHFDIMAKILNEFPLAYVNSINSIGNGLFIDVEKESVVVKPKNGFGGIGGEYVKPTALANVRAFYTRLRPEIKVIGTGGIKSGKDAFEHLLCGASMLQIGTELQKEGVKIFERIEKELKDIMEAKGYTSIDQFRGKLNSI

Plasmodium falciparum [4] = assay: Antimalarial activity against Plasmodium falciparum DD2 expressing Saccharomyces cerevisiae DHOD by [3H]hypoxanthine uptake; format: functional, organism-based
Procedure, shortened: (§1)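 Asexual parasite proliferation measured by [3H]-hypoxanthine incorporation dose–effect curves, in parental DD2 and a transgenic DD2 line expressing yeast cytoplasmic DHOD. IC50 from three independent experiments. Antimycin A, a mixture of A1–A4, expressed in mg/mL.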

Plasmodium falciparum [5] = assay: Activity of Plasmodium falciparum NDH2 expressed in Escherichia coli by Michaelis-Menten plot
Procedure, shortened: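 Full-length enzyme with C-terminal 6xHis tag, purified in 0.5% Triton X-100. NAD+ formed was quantified by fluorescence: acetophenone base, then formic acid at 100 °C, excitation 372 nm, emission 444 nm. HEPES pH 8.0. One substrate (electron acceptor or NADH) varied while the other was fixed at 500 µM. Km and kcat from best-fit Michaelis–Menten curves, three independent experiments.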

Plasmodium falciparum [6] = assay: Antimalarial activity against Plasmodium falciparum DD2 by [3H]hypoxanthine uptake; format: functional, organism-based; procedure, shortened: as §1

SMILES | IC50 [1] | IC50 [2] | IC50 [3] | IC50 (Plasmodium falciparum [4]) | Km (Plasmodium falciparum [5]) | kcat (Plasmodium falciparum [5]) | IC50 (Plasmodium falciparum [6])
CCCCCCCCCCCCc1cc(=O)c2ccccc2n1O | > 10 µM | 4 µM | > 10 µM | > 10 µM |  |  | 
CC1=CC(=O)c2ccccc2C1=O |  |  |  |  | 239 µM | 4.6 min⁻¹ | 
O=C1C=CC(=Nc2cc(Cl)c(O)c(Cl)c2)C=C1 |  |  |  |  | 4.6 µM | 1.9 min⁻¹ | 
CCCCCC[C@H]1C(=O)O[C@H](C)[C@H](NC(=O)c2cccc(NC=O)c2O)C(=O)O[C@@H](C)[C@@H]1OC(=O)CC(C)C [ANTIMYCIN A] | > 10 µM | > 10 µM | > 10 µM | > 10 µM |  |  | 
C[C@@H]1CC[C@H]2[C@@H](C)C(=O)O[C@@H]3O[C@@]4(C)CC[C@@H]1[C@]32OO4 [ARTEMISININ] | > 10 µM | > 10 µM | > 10 µM | 0.006 µM |  |  | 
O=C1C(O)=C([C@H]2CC[C@H](c3ccc(Cl)cc3)CC2)C(=O)c2ccccc21 [ATOVAQUONE] | > 10 µM | > 10 µM | > 10 µM | > 10 µM |  |  | 2 nM
c1ccc2c(c1)[I+]c1ccccc1-2 [DIPHENYLENEIODONIUM CHLORIDE] |  | > 10 µM |  |  |  |  | 
c1ccc([I+]c2ccccc2)cc1 [DIPHENYLIODONIUM CHLORIDE] | > 10 µM | > 10 µM | > 10 µM | 10.6 µM |  |  | 12400 nM
O=c1cc(-c2ccccc2)oc2ccccc12 [FLAVONE] | > 10 µM | > 10 µM | > 10 µM | > 10 µM |  |  | 2 nM
C=C(C)[C@H]1Cc2c(ccc3c2O[C@@H]2COc4cc(OC)c(OC)cc4[C@@H]2C3=O)O1 [ROTENONE] | > 10 µM | > 10 µM | > 10 µM | > 10 µM |  |  | > 10000 nM
